Key:
[1] = target: Histone deacetylase 1 (Homo sapiens, UniProt Q13547); assay: Inhibition of human HDAC1 using Boc-Lys(Ac)-AMC as substrate preincubated for 30 mins followed by substrate addition measured after 60 mins by trypsin-based fluorescence assay
In short: (§1)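 Fluorogenic deacetylase assay with Boc-Lys(Ac)-AMC substrate. After a 30 min incubation, trypsin was added to convert the deacetylated substrate to the fluorescent dye.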

[2] = Inhibition of Pseudomonas aeruginosa PA1409 using Boc-Lys(trifluoroacetyl)-AMC as substrate preincubated for 30 mins followed by substrate addition measured after 60 mins by trypsin-based fluorescence assay
[3] = target: T1, Histone deacetylase 8 (Homo sapiens, UniProt Q9BY41); assay: Inhibition of human HDAC8 using Boc-Lys(trifluoroacetyl)-AMC as substrate preincubated for 30 mins followed by substrate addition measured after 60 mins by trypsin-based fluorescence assay
T1 sequence (Q9BY41 whole entry): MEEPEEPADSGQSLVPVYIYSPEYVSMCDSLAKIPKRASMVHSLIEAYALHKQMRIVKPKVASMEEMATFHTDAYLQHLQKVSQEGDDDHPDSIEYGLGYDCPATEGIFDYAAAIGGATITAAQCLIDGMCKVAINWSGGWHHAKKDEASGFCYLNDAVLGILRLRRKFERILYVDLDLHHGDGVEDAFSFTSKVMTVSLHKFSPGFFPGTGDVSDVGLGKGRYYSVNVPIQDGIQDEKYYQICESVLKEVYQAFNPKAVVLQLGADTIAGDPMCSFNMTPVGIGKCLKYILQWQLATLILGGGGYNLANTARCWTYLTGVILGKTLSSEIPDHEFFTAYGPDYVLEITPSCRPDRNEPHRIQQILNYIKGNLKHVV
In short: (§2)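 Boc-Lys(trifluoroacetyl)-AMC served as substrate in a fluorogenic activity assay. Trypsin was added after a 30 min incubation to release the fluorescent dye from the deacetylated product. IC50 values came from 10-point ligand dose-response curves and were converted to Ki by the Cheng-Prusoff relation.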

[4] = target: Histone deacetylase 5 (Homo sapiens, UniProt Q9UQL6); assay: Inhibition of human HDAC5 using Boc-Lys(trifluoroacetyl)-AMC as substrate preincubated for 30 mins followed by substrate addition measured after 60 mins by trypsin-based fluorescence assay
[5] = Inhibition of Pseudomonas aeruginosa PA0321 using Boc-Lys(trifluoroacetyl)-AMC as substrate preincubated for 30 mins followed by substrate addition measured after 60 mins by trypsin-based fluorescence assay
[6] = Inhibition of Alcaligenes HDAH using Boc-Lys(trifluoroacetyl)-AMC as substrate preincubated for 30 mins followed by substrate addition measured after 60 mins by trypsin-based fluorescence assay
In short: (§3)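 Bacterial HDAH activity was measured by a fluorogenic assay in which the deacetylated substrate is converted to fluorescent dye by trypsin. Ki was calculated via Cheng-Prusoff from IC50 values, which were fitted to dose-response curves spanning 10 ligand concentrations.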

[7] = target: T2, Histone deacetylase 7 (Homo sapiens, UniProt Q8WUI4); assay: Inhibition of human HDAC7 using Boc-Lys(trifluoroacetyl)-AMC as substrate preincubated for 30 mins followed by substrate addition measured after 60 mins by trypsin-based fluorescence assay; in short: as §2
T2 sequence (Q8WUI4 whole entry): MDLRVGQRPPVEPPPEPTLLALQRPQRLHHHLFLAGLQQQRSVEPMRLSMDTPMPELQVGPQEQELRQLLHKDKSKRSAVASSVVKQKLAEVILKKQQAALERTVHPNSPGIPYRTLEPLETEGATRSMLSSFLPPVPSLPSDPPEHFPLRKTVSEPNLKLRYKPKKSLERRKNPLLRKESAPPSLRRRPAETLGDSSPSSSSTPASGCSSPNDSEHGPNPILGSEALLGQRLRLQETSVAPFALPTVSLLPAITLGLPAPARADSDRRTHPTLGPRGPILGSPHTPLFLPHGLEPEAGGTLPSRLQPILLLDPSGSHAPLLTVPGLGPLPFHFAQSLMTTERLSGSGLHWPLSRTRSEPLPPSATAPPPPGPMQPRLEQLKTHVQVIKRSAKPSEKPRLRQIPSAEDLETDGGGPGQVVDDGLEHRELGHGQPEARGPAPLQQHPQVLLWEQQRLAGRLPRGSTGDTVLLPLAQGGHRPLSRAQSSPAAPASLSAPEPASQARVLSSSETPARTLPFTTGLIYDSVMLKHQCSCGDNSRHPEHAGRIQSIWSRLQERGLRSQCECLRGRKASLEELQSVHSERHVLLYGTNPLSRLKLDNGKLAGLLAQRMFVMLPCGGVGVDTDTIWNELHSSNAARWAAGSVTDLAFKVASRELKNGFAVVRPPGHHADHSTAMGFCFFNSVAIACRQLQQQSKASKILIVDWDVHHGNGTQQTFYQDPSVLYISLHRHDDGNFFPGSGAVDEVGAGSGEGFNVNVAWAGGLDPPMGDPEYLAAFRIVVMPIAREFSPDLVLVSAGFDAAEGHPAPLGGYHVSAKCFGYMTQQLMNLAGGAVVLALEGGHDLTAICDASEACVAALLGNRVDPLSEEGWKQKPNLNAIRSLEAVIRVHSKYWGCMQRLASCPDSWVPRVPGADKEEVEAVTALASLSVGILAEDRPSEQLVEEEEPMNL

[8] = target: T3, Protein deacetylase HDAC6 (Homo sapiens, UniProt Q9UBN7); assay: Inhibition of human HDAC6 using Boc-Lys(Ac)-AMC as substrate preincubated for 30 mins followed by substrate addition measured after 60 mins by trypsin-based fluorescence assay; in short: as §1
T3 sequence (Q9UBN7 whole entry): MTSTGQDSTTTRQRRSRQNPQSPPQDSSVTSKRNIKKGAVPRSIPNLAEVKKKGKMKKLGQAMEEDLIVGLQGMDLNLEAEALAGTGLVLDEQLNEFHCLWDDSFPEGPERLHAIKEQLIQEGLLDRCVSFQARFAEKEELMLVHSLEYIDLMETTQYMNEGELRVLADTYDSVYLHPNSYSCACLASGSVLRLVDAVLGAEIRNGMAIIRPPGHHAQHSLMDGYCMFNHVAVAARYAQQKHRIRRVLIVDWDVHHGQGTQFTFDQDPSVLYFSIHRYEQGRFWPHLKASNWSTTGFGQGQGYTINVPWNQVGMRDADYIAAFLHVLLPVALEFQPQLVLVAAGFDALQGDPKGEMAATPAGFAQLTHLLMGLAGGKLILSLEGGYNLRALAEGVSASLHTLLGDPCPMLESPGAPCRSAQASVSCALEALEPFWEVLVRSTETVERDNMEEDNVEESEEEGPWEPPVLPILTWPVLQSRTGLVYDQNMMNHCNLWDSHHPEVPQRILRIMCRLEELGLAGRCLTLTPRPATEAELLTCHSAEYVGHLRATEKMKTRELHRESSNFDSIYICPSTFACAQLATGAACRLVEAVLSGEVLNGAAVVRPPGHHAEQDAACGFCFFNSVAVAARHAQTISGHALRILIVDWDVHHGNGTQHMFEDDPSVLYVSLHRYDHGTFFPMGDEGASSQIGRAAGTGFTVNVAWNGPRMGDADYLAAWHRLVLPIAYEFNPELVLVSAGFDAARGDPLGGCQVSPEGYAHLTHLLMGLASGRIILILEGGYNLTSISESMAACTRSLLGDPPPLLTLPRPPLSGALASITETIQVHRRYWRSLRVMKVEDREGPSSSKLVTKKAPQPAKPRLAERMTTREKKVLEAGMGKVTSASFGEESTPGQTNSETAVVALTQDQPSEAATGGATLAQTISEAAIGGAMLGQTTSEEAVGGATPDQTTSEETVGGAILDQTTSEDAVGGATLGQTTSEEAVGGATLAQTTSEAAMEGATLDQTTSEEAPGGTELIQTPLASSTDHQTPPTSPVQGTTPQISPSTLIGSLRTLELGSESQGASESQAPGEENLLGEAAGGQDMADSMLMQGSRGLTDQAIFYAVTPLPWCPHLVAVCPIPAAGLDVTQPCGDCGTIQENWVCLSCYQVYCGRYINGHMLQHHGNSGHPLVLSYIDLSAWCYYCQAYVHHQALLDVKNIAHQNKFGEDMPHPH

[9] = Inhibition of Pseudomonas aeruginosa PA3774 using Boc-Lys(trifluoroacetyl)-AMC as substrate preincubated for 30 mins followed by substrate addition measured after 60 mins by trypsin-based fluorescence assay
[10] = target: Histone deacetylase 4 (Homo sapiens, UniProt P56524); assay: Inhibition of human HDAC4 using Boc-Lys(trifluoroacetyl)-AMC as substrate preincubated for 30 mins followed by substrate addition measured after 60 mins by trypsin-based fluorescence assay
[11] = Inhibition of Bordetella HDAH using Boc-Lys(trifluoroacetyl)-AMC as substrate preincubated for 30 mins followed by substrate addition measured after 60 mins by trypsin-based fluorescence assay; in short: as §3

Chain of Histone deacetylase 1 (Q13547 whole entry): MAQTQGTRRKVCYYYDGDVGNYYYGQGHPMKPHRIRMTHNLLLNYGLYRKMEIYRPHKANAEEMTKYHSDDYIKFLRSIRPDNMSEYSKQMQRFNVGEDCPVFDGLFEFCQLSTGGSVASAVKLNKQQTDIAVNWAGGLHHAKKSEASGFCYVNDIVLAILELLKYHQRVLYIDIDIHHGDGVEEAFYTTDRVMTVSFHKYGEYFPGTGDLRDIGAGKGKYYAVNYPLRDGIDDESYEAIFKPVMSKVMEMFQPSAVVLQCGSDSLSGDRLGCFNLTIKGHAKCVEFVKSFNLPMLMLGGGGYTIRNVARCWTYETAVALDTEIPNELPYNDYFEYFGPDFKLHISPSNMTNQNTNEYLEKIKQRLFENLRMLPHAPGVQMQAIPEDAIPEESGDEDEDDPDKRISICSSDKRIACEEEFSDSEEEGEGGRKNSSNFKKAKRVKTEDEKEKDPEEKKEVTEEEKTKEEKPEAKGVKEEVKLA
Chain of Histone deacetylase 4 (P56524 whole entry): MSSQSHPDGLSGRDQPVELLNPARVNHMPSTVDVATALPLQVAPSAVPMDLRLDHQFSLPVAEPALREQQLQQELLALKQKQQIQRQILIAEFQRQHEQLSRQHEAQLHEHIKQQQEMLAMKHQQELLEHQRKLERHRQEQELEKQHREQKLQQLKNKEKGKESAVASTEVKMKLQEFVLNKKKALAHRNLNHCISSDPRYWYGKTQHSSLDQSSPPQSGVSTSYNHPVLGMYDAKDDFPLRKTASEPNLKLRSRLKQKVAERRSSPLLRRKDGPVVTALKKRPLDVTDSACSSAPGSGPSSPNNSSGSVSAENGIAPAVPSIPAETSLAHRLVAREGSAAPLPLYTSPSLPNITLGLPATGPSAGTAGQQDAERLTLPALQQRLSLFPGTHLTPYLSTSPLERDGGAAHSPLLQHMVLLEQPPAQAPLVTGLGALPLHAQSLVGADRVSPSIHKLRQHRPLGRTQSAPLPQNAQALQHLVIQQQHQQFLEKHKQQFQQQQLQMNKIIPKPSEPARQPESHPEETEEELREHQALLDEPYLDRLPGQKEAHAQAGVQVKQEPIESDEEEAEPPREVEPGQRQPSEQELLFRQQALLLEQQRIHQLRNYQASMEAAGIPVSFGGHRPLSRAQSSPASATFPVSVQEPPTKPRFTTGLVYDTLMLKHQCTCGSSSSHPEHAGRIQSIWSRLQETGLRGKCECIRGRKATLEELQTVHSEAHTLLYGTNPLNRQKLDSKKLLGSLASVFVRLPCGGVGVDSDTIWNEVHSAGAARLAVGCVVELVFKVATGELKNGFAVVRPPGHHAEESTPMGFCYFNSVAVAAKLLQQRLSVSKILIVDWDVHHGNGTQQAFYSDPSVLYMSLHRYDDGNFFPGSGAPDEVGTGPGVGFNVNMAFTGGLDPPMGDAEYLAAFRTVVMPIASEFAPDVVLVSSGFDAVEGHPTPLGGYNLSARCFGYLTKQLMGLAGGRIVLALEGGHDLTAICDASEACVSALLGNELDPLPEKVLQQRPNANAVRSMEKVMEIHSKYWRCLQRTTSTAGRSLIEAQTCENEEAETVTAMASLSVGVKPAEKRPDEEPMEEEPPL
Chain of Histone deacetylase 5 (Q9UQL6 whole entry): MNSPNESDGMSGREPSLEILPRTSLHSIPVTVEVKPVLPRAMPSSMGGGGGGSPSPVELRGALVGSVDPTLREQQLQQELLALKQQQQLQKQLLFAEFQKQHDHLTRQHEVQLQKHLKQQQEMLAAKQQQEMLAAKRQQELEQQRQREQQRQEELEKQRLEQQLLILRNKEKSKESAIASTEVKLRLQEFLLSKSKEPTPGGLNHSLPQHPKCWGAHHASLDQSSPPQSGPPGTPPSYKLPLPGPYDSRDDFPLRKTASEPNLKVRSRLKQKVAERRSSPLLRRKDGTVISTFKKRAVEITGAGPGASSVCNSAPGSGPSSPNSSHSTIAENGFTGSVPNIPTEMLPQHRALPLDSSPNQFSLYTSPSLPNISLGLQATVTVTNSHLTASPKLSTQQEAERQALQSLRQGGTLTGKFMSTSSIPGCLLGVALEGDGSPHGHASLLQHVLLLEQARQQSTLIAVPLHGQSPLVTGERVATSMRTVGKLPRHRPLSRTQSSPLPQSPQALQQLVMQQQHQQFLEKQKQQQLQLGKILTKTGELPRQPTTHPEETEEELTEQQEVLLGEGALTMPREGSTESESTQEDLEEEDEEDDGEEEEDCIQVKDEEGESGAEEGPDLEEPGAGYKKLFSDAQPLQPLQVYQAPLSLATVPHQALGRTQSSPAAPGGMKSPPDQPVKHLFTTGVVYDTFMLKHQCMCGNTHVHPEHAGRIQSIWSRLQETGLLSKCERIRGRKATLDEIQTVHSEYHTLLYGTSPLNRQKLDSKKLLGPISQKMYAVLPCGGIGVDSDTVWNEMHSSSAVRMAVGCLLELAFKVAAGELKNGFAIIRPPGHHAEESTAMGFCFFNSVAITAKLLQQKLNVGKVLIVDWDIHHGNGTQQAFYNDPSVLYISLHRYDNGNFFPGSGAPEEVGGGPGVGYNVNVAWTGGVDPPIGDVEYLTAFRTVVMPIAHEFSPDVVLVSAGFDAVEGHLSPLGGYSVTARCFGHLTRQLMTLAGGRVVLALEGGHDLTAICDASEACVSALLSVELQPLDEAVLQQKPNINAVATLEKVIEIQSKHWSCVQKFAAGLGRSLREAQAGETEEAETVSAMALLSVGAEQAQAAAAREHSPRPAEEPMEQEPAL

SMILES	Ki [1] [µM]	Ki [2] [µM]	Ki [3] [µM]	Ki [4] [µM]	Ki [5] [µM]	Ki [6] [µM]	Ki [7] [µM]	Ki [8] [µM]	Ki [9] [µM]	Ki [10] [µM]	Ki [11] [µM]
Cc1ccc(NC(=O)C(F)(F)C(F)(F)C(F)(F)C(F)(F)C(F)(F)C(F)(F)C(=O)NO)cc1C	7	5.8	8.4	> 50	1.6	0.11	2.5	20	0.1	> 50	0.11
CN(C)c1ccc(NC(=O)C(F)(F)C(F)(F)C(F)(F)C(F)(F)C(F)(F)C(F)(F)C(=O)NO)cc1	> 50	> 50	> 50	> 50	> 50	> 50	> 50	> 50	2.7	> 50	> 50
O=C(NO)C(F)(F)C(F)(F)C(F)(F)C(F)(F)C(F)(F)C(F)(F)C(=O)Nc1ccc(F)cc1	> 50	> 50	> 50	> 50	0.49	0.33	> 50	> 50	0.46	> 50	0.33
Cc1ccccc1NC(=O)C(F)(F)C(F)(F)C(F)(F)C(F)(F)C(F)(F)C(F)(F)C(=O)NO	> 50	> 50	> 50	> 50	84	0.62	> 50	> 50	0.16	> 50	0.62
O=C(NO)C(F)(F)C(F)(F)C(F)(F)C(F)(F)C(F)(F)C(F)(F)C(=O)Nc1cccc(Cl)c1	> 50	11	> 50	> 50	0.073	0.17	> 50	> 50	0.046	> 50	0.17
COc1ccc(NC(=O)C(F)(F)C(F)(F)C(F)(F)C(F)(F)C(F)(F)C(F)(F)C(=O)NO)cc1	> 50	> 50	> 50	> 50	0.37	0.18	> 50	> 50	1.2	> 50	0.18
Cc1cccc(NC(=O)C(F)(F)C(F)(F)C(F)(F)C(F)(F)C(F)(F)C(F)(F)C(=O)NO)c1	> 50	11	> 50	> 50	0.27	0.45	> 50	> 50	0.092	> 50	0.45
O=C(NO)C(F)(F)C(F)(F)C(F)(F)C(F)(F)C(F)(F)C(F)(F)C(=O)Nc1ccccc1Cl	> 50	> 50	> 50	> 50	0.8	0.24	> 50	> 50	0.16	> 50	0.24

— ChEMBL document CHEMBL4004881, “Perfluorinated hydroxamic acids are potent and selective inhibitors of HDAC-like enzymes from Pseudomonas aeruginosa” (Bioorg Med Chem Lett, 2017)
